Test results published in ChEMBL document CHEMBL4513216, “Probing the Open Global Health Chemical Diversity Library for Multistage-Active Starting Points for Next-Generation Antimalarials” (ACS Infect Dis, 2020).

Assay: Toxicity liver stage against HepG2, at 10uM
Assay type: cell-based
Parameters: test concentration 10 uM, cell line HepG2-A16-CD81EGFP
Conditions: human, HepG2-A16-CD81EGFP cells; read-out: INHIBITION
Summary of the method: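 Uninfected HepG2-A16-CD81EGFP cells, 3 × 10^3 per well, 1536-well, plated on prespotted compound at 10 μM final, parasite-free screening media added to match infected plates; puromycin 10 μM positive, DMSO 0.5% negative; run in parallel with 48 h PbLuc assay at 37 °C, 5% CO2; viability by CellTiter-Glo luminescence, normalized to controls.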

| Structure (SMILES) | cytotoxicity at 10 µM |
| --- | --- |
| CC(C)N1C[C@@H]2OCC(=O)N(Cc3ccccc3)[C@@H]2C1 | 10.5% |
| CCCSc1ncccc1C(=O)NCc1ccc(N(C)C)cc1 | 8.07% |
| CC[S+](CC)[c-]1c(=O)[nH]c(=O)n(CCc2ccc(F)cc2)c1=O | 4.12% |
| COc1ccc(CC(C)(O)CNC(=O)c2cccs2)cc1 (stereo not drawn) | -4.69% |
| O=C(NCC(F)(F)F)c1ccc(-n2cncn2)nn1 | -1.66% |
| CCc1ccc2c(C3CN(C(C)=O)C3)ncn2c1 | 2.16% |
| CCn1ncc2c1C(COC)CN(Cc1ccc(C)o1)C2 (stereo not drawn) | 5.41% |
| CN1Cc2c(C(=O)NCC3CCCO3)ncn2-c2ccccc2S1(=O)=O (stereo not drawn) | -141% |
| O=C1CC(c2cccc(O)c2)c2c(c(C(=O)O)cn2-c2ccccc2)N1 (stereo not drawn) | 1% |
| Cc1cc(C(=O)N2CC[C@H](OCC3CC3)[C@@H]2Cc2cccnc2)no1 | -6.44% |
| COc1ccc(OC)c(C(C)NS(=O)(=O)c2cn(C)nc2C)c1 (stereo not drawn) | 8.35% |
| CN1CCN(C(=O)c2cc(-c3ccco3)cs2)CC1 | 1.63% |
| CC(C)(C)C(=O)N1CCC(c2noc(C3CCC(=O)N3)n2)CC1 (stereo not drawn) | -3.06% |
| O=C(CC1CCCC1)N1CCC(c2nnc(-c3ccccn3)o2)CC1 | -3.32% |
| Cc1nc(Nc2nccs2)cc(C2CN(C(C)C)C2)n1 | -5.42% |
| Cc1ccc2[nH]c(C3CCN(C)CC3)nc2c1 | 6.79% |
| O=C(NCCO)C1(Cc2ccccc2-c2ccncc2)CCOCC1 | 2.27% |
| CCc1nnc(Nc2cccc(C3CCN(C(=O)CNC)CC3)n2)s1 | -31.2% |
| Cc1nc(Nc2cnccn2)cc(C2CCN(c3ncccn3)C2)n1 (stereo not drawn) | -19.5% |
| CNc1cc(C2CCCN2Cc2ccc(OCC(=O)O)cc2)ccn1 (stereo not drawn) | -21.9% |
| CC(=O)N1CCN(CC(N)=O)CC(COc2ccccc2)C1 (stereo not drawn) | -28.7% |
| COCC(=O)N1CCN(Cc2cc(-c3ccncc3)nn2C)CC1 | -4.17% |
| CC(=O)N(C)CC(=O)Nc1cc(C(F)(F)F)c[nH]c1=O | 4.57% |

| Structure (SMILES) | cytotoxicity at 10 µM |
| --- | --- |
| CN(Cc1ccc(Br)c2cccnc12)S(C)(=O)=O | 2.92% |
| COc1c(C)cnc(CN2CCn3c(nnc3C3CC3)C2)c1C | -4.94% |
| Cc1cc(C)cc(NCCC(=O)NC2CCN(C(=O)C3CC3)CC2)c1 | 2.4% |
| CC(NC(=O)Nc1cccnc1N1CCCC1)c1ccccn1 (stereo not drawn) | 8.05% |
| O=C(Nc1cc[nH]n1)c1ccc(COCC(F)(F)F)cc1 | -7.46% |
| O=C(c1cnc(NCC2CCCO2)c(Cl)c1)N1CCOCC1 (stereo not drawn) | 0.0875% |
| O=C(NCc1ccccn1)N1CC=C(c2ccccc2)CC1 | 14.9% |
| Cc1nn(C)cc1C(=O)NCc1cc(N(C)C)nc2ccccc12 | 2.29% |
| Cc1noc(CN2CCN(CCS(C)(=O)=O)CC2)n1 | -10.1% |
| O=C(Nc1ccc(N2CCOCC2)nc1)N1CCc2sccc2C1 | -2.26% |
| CSC(C)(C)CNC(=O)NCc1cccc(-n2cncn2)c1 | -14.4% |
| CN(CC(N)=O)S(=O)(=O)c1ccc(F)cc1F | 4.26% |
| Cc1ccc(CNC2CCc3nc(C(C)C)nn3C2)o1 (stereo not drawn) | -1.85% |
| Cc1cnn(CC2CCCCN2C(=O)c2ccc3c(c2)nnn3C)c1 (stereo not drawn) | -6.36% |
| CCOC(C)c1nc(Cn2cc(C(=O)NC)ccc2=O)cs1 (stereo not drawn) | -0.315% |
| COc1ccc(C)cc1CCNS(C)(=O)=O | 2.39% |
| Cc1ccc(-n2ccnc2)c(C(=O)NCCOCC(F)(F)F)c1 | -136% |
| Cc1oc(-c2ccc(Cl)cc2)nc1C(=O)NC1=NCCS1 | 4.65% |
| CN(Cc1nnc(C2CC2)o1)C(c1ccc(F)cc1)c1cccnc1 (stereo not drawn) | -4.06% |
| O=C(CNC1CCc2ncnn2C1)N(C1=CCCCC1)C1CC1 (stereo not drawn) | -8.07% |
| CS(=O)(=O)N1CCN(c2cc(N3CCCC3CO)ncn2)CC1 (stereo not drawn) | 3.51% |
| CS(=O)(=O)c1cccc(S(=O)(=O)NC(=O)CC2CCCCC2)c1 | -3.17% |
| COCCNC(=O)N1CCCCC1CNC(=O)Nc1ccccc1 (stereo not drawn) | -0.244% |

| Structure (SMILES) | cytotoxicity at 10 µM |
| --- | --- |
| CC(C)(C)c1cnc(CNc2cccc(Cn3cnnc3)c2)o1 | 2.72% |
| CCCN(CCc1ccccn1)C(=O)Cn1cnnn1 | 2.52% |
| CC(O)C1CCN(C(=O)CCOc2ccccc2F)CC1 (stereo not drawn) | -5.63% |
| CC(C)(C)C(O)CN1CCN(CC(=O)NC(C2CC2)C2CC2)CC1 (stereo not drawn) | 3.51% |
| CN(C(=O)c1cccnc1OCC(F)F)c1ccc2c(c1)CCO2 | 3.47% |
| Cc1ccc(CCC(=O)N2CCOCC2)cc1Cl | 12.3% |
| Cc1ccc(F)c(NCc2ccc(C(=O)N(C)C)[nH]2)c1 | 4.96% |
| CC(CNC(=O)N1CCSCC1)Cc1cccs1 (stereo not drawn) | -8.63% |
| CCOCCCNC(=O)c1ccccc1S(C)(=O)=O | -1.58% |
| COCCO[C@H]1CCN(C(=O)c2ccsc2)[C@H]1Cc1cnn(C)c1 | -72.8% |
| Cc1nc2c(C)cccc2cc1C(=O)N1CCC2(CCN(C)CC2)C1 | -4.39% |
| Cn1nc(CO)c2c1CCN(c1ncnc3c1CCNC3)C2 | -0.132% |
| CCN(CC)C(=O)Cn1cc(-c2nc(C(C)C)no2)nn1 | 2.28% |
| COc1c(F)cc(CN2CCC3(CC2)C(C(=O)O)CC(=O)N3C)cc1Cl (stereo not drawn) | 5.13% |
| CC(C)Cc1cc(C(=O)NC(C)(C)c2nnc(N)s2)n(C)n1 | 0.91% |
| COc1ccc2c(=O)n(CC3CCNC3)ccc2c1OC (stereo not drawn) | 5.76% |
| Cc1ncnc(NCCCN2CCCCC2CO)c1C (stereo not drawn) | -2.35% |
| CCSCCn1cc(-c2nccs2)nn1 | 0.935% |
| CCN(C)c1ccc(C(=O)NCCCc2ccccn2)cn1 | -43.7% |
| O=C1CC(c2ccc3ccccc3n2)c2c(n[nH]c2C2CCC2)N1 (stereo not drawn) | -6.43% |
| O=C(CCc1cc2n(n1)CCNC2)NCCS(=O)(=O)N1CCCC1 | 0.487% |
| CN(CCCO)C(=O)c1ccc2c(c1)nc(N1CC[C@H](O)C1)n2C | -1.46% |
| CCN(Cc1ccncc1)C(=O)c1cn(CCCc2ccccc2)nn1 | 3% |

| Structure (SMILES) | cytotoxicity at 10 µM |
| --- | --- |
| OCCO[C@H]1C[C@@H](O)C12CCN(Cc1nc(C(F)(F)F)no1)CC2 | 0.145% |
| COCCC1CCCCN1Cc1nc(Cc2cccc(F)c2)no1 (stereo not drawn) | -142% |
| CSc1nccc(N2CCN(C)C3(CCNC(=O)CC3)C2)n1 (stereo not drawn) | 18.7% |
| CCOCCCC(=O)N(C)C(c1cccc(F)c1)c1ccccn1 (stereo not drawn) | -10.2% |
| Cn1cc(CCNC(=O)N2CCCC(c3nncn3C)C2)cn1 (stereo not drawn) | -4.41% |
| CN(CCCOc1ccccc1)Cc1nc2c(cnn2C)c(=O)[nH]1 | -3.23% |
| Cc1cccc(C)c1OCCNC(=O)CN1CCN(C)CC1C (stereo not drawn) | -6.28% |
| Cc1cccc(NC(=O)C(C)Nc2cccc(CN3CCOC3=O)c2)c1 (stereo not drawn) | 6.92% |
| c1ccc(-c2nc(CNCC3CCCN3c3cccnn3)co2)cc1 (stereo not drawn) | -12.7% |
| Cc1cc(CN2CCN(C(=O)NC(C)Cn3cccn3)CC2)no1 (stereo not drawn) | -7.45% |
| Cc1ccccc1OCC(O)CN1CCC(c2ccn[nH]2)CC1 (stereo not drawn) | 0.531% |
| Cc1cnn(CC2CCCCN2Cc2nnsc2Cl)c1 (stereo not drawn) | -2.93% |
| Cc1ncc(CN2CCCC(c3cc(C(F)(F)F)[nH]n3)C2)s1 (stereo not drawn) | -17.8% |
| CCN1CCC(CNC(=O)Nc2cc(C)on2)C1 (stereo not drawn) | -7.33% |
| Cc1cnn(CCNCc2ccc(OCc3cccnc3)cc2)c1 | -12.1% |
| Cc1nn(C)c(N(C)C)c1CNCc1cccc(Cn2cncn2)c1 | -7.85% |
| Cc1cnn(CC(C)NCc2ccncc2)c1 (stereo not drawn) | -2.81% |
| O=C1NCC(C(=O)Nc2ncc(Cc3ccccc3F)s2)N1 (stereo not drawn) | -1.11% |
| Cc1noc(C(C)C)c1C(=O)NCCC(=O)N1CCCCC1 | 0.632% |
| Cc1nnc(NC(=O)CN2CCc3nn(C(C)C)c(=O)cc3C2)s1 | -18.9% |
| CCOc1cccc(CNCc2ccc(NC(=O)NC(C)C)cc2)c1 | -11.5% |
| CC(=O)N(Cc1noc(C)n1)C1CCN(Cc2cccc(C#N)c2)C1 (stereo not drawn) | -0.645% |
| Cc1cnn(CC2CCCCN2C(=O)c2ccc3c(c2)COC3)c1 (stereo not drawn) | -24.7% |

| Structure (SMILES) | cytotoxicity at 10 µM |
| --- | --- |
| O=C(CN1CCOC(Cn2cccn2)C1)Nc1ccncc1 (stereo not drawn) | 0.748% |
| COc1ccc(-c2noc(CN3CC(n4cccn4)C3)n2)c(OC)c1 | -11.2% |
| CCOc1ccccc1C(CC(=O)Nc1nc(C)cs1)NC(C)=O (stereo not drawn) | -10.9% |
| CCc1n[nH]c(C2CN(Cc3nnc(C4CC4)n3C)CCO2)n1 (stereo not drawn) | 5.25% |
| Cc1noc([C@@H]2C[C@H]3OCC[C@H]3N(C(C)C)C2)n1 | -125% |
| CN1CCN(Cc2cn3c(n2)CN(Cc2ccc(F)cc2)CC3)CC1 | -113% |
| O=S(=O)(C1CC1)N1CCc2ncnc(N3CCCC3)c2CC1 | -98.6% |
| CN1CCN(Cc2cnc3n2CCN(CCc2ccccc2)C3)CC1 | -6.98% |
| Cc1cnc(N2C[C@H]3C[C@H](C(=O)N4CCN(C)CC4)N(C)[C@H]3C2)nc1 | -135% |
| COCCN1CCO[C@H]2CCN(C(=O)c3cccs3)CC[C@@H]21 | -0.234% |
| CC(c1ccc(F)cc1F)N1CCN(CCC(=O)O)CC1 (stereo not drawn) | -3.6% |
| CNC1CCCN(Cc2noc(C3CC3)n2)C1 (stereo not drawn) | 0.95% |
| CS(=O)(=O)NCc1ncn2c1CN(Cc1cccs1)CCC2 | -66.8% |
| Cc1nc(CO[C@H]2CN(Cc3ccccn3)[C@@H]3CCCO[C@H]23)cs1 | 1.33% |
| Cc1cnc(C(=O)N2CCCC(c3c(C)c(=O)nc4n3CCC4)C2)cn1 (stereo not drawn) | -26.5% |
| COc1cc(OC)cc(-c2cc(CN)nc3ccnn23)c1 | -0.945% |
| CN(Cc1ccco1)C1CCC12CCN(C(=O)N1CCCC1)CC2 (stereo not drawn) | -1.54% |
| CC(C)n1nc(CNc2ncccn2)c2c1CN(C1CCOCC1)CC2 | -129% |
| CCn1cc(C(=O)N2C[C@H]3CC(Oc4ccccc4)C[C@H]3C2)cn1 (stereo partly drawn) | 5.75% |
| CC(=O)N1C[C@H]2CC[C@@H](C1)N(S(=O)(=O)c1cc(F)ccc1C)C2 | 2.91% |
| CN(C)C1(CNC(=O)CC=Cc2ccc(F)cc2)CCOCC1 | 8.99% |
